Data taken from PubChem BioAssay.
Activity calls are given as the source filed them.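 The calls were made as follows, unless noted: active = viability at or under a set limit in both replicates, limit being median viability minus 3 SD (cut at about 48% in these data, passing the limit was not always enough); inconclusive = at or under the limit in just one replicate; inactive = at or above the limit in both replicates.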

Tests used:
[1] = reducers of endogenous Her2 protein level, primary screen, SKBR3 breast tumor cells, AlphaScreen, ATP viability (AID 461;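 active = Her2 level under about 52% in both replicate screens, with viability over 70% of control, limit read from the data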;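 as to Her2 level: lower value means less Her2 protein in the cells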;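 as to viability: percent of carrier control wells set as 100% viability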); conditions: 18-24 h, measured here: SKBR3 viability, ATP luminescence, at 10 µM
[2] = molecular target: Receptor tyrosine-protein kinase erbB-2 (Homo sapiens) (UniProt P04626); assay: as above; conditions: 18-24 h, at 10 µM, stronger effect = lower value
Sequence of Receptor tyrosine-protein kinase erbB-2 (Homo sapiens) (P04626 whole entry, looked up): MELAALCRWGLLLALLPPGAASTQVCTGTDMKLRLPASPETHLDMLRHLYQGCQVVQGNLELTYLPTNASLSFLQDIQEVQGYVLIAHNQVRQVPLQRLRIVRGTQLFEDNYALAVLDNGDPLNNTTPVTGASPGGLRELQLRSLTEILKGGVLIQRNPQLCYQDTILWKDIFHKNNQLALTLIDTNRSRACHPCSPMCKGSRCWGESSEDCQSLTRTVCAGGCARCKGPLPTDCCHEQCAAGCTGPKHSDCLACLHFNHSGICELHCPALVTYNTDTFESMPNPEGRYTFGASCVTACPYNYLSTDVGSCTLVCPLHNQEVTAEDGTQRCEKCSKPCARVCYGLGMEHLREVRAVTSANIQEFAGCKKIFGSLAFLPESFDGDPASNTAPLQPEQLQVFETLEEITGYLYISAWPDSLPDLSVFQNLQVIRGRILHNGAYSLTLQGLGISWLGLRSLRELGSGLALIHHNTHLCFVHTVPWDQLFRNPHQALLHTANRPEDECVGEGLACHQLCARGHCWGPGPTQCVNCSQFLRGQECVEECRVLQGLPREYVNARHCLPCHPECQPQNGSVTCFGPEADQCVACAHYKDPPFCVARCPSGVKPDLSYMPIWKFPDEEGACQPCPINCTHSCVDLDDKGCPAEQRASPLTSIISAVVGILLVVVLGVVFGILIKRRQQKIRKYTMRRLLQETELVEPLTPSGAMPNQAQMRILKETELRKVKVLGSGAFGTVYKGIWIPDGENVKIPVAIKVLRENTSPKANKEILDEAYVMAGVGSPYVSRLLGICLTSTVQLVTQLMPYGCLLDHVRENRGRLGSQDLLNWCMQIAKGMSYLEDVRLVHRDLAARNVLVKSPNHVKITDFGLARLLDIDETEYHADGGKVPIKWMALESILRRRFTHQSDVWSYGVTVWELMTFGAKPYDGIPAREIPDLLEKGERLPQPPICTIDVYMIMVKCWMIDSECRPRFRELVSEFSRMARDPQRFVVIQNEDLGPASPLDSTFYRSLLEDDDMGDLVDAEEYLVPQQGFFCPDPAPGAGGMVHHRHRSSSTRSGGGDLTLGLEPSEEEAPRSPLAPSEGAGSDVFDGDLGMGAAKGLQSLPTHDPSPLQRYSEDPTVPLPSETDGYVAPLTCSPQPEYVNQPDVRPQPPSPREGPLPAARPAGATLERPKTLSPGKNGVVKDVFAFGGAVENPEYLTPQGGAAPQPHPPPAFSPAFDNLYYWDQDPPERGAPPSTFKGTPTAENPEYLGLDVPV

[3] = SK-BR-3 cell growth inhibitors, pilot screen, 24 h, human (AID 572;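 active = viability at or below 10% of carrier control in both of two separate runs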;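 also: compound exposure lasted between 18 and 24 h rather than exactly 24 h; 100% = carrier-treated control wells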); conditions: SK-BR-3 viability, CellTiter-Glo luminescence, at 10 µM, stronger effect = lower value
[4] = HUVEC growth inhibition – cell-based, human, primary screen (AID 575;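 active = viability at or below 30% in both replicate assays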;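 also: 100% = median of untreated cell wells with 0.1% DMSO on each plate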); conditions: HUVEC proliferation, CellTiter-Glo luminescence, 72 h; at 10 µM; stronger effect = lower value
Method in brief: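 Assay system: primary human umbilical vein endothelial cells / Buffer or medium: endothelial basal medium with 2% FBS plus growth supplements / Compound dosing: one dose, 10 µM final, 0.1% DMSO / Timing: 72 h treatment at 37 °C / Signal: CTG luminescence / Benchmarks: 32 DMSO-only cell-control wells (high), 32 MePR drug-control wells (low) per plate / Plate: collagen-coated 384-well format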

[5] = growth inhibitors of H69AR lung tumor, primary screen, human, duplicate replicates (AID 580); conditions: H69AR lung tumor cells viability, ATP luminescence, 72 h; at 10 µM; stronger effect = lower value;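 also: 100% = mean luminescence of untreated wells and 0% = no signal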
[6] = reversal of MRP1-mediated doxorubicin resistance, pilot screen, H69AR cells, doxorubicin co-treatment (AID 601;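 active = viability loss from added drug above about 55%, and viability with drug at most 40%, in both replicates, limit read from the data, passing the limit was not always enough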); conditions: CellTiter-Glo, 72 h, at 10 µM; for differential viability (reversal): stronger effect = higher value
[7] = 384-well plate pilot, post-Golgi transport modulator project, inhibition of yeast transport mutant growth (AID 636; in the data active = inhibition above about 31%); conditions: absorbance 615 nm, about 18 h, stronger effect = higher value
[8] = growth suppression of yeast trafficking mutant, preliminary HTS, modulators of trafficking downstream of Golgi apparatus project, 1536-format plate, OD 615 nm (AID 637; in the data active = inhibition above about 30%); conditions: yeast transport mutant growth, absorbance 615 nm, 18 h; stronger effect = higher value
[9] = H69AR cells + 2 uM doxorubicin, measured here: viability with 2 uM doxorubicin, stronger effect = lower value
[10] = H69AR cells, compound alone cytotoxicity

Row | Structure (SMILES) | viability [1] [%] | Her2 level [2] | viability [3] | viability [4] | viability [5] | differential viability (reversal) ([6]; H69AR cells + 2 uM doxorubicin) | viability [6, 9] [%] | viability [6, 10] [%] | inhibition [7] | inhibition [8]
1 | COCCNC(=O)CCc1nc(-c2ccccc2)no1 | 87 | 103% (inactive) | 87% (inactive) | 92.6% (inactive) | 103% (inactive) | 5.2% (inactive) | 98.1 | 103 | -3.47% (inactive) | 2.7% (inactive)
2 | COCC(=O)N(Cc1nc2ccccc2c(=O)[nH]1)Cc1cccs1 | 103 | 100% (inactive) | 103% (inactive) | 93.3% (inactive) | 98.8% (inactive) | -2.5% (inactive) | 101 | 98.8 | -3.07% (inactive) | -0.65% (inactive)
3 | Cc1ccnc(SCCn2c(N3CCCCC3)nc3c2c(=O)n(C)c(=O)n3C)n1 | 76.5 | 88.5% (inactive) | 76.5% (inactive) | 93.9% (inactive) | 91.2% (inactive) | 3% (inactive) | 88.2 | 91.2 | -5.66% (inactive) | -3% (inactive)
4 | COc1ccccc1N1CCN(C(=O)c2ccc(CS(=O)(=O)c3ccccc3OC)o2)CC1 | 90.5 | 104% (inactive) | 90.5% (inactive) | 85.1% (inactive) | 76.2% (inactive) | -11.9% (inactive) | 88.1 | 76.2 | -5.39% (inactive) | -0.32% (inactive)
5 | Cc1cc(C2C(C#N)=C(N)SC(N)=C2C#N)c(C)s1 | 107 | 100% (inactive) | 107% (inactive) | 82.4% (inactive) | 94.7% (inactive) | 7.28% (inactive) | 87.5 | 94.7 | -2.89% (inactive) | 7.21% (inactive)
6 | COc1cccc(-c2nc(CS(=O)CC(=O)NCCCOC(C)C)c(C)o2)c1 (stereo not given) | 102 | 108% (inactive) | 102% (inactive) | 118% (inactive) | 101% (inactive) | 6.34% (inactive) | 95.1 | 101 | -1.6% (inactive) | -6.94% (inactive)
7 | CCn1c(C)nc2cc(C(=O)OCCC(F)(F)F)ccc21 | 100 | 112% (inactive) | 100% (inactive) | 108% (inactive) | 89.8% (inactive) | -3.94% (inactive) | 93.7 | 89.8 | -2.44% (inactive) | 7.67% (inactive)
8 | Cc1sc2ncnc(OCC(=O)N3CCN(S(=O)(=O)c4ccc(Cl)cc4)CC3)c2c1C | 92.5 | 86% (inactive) | 92.5% (inactive) | 89.2% (inactive) | 84.8% (inactive) | 0.87% (inactive) | 84 | 84.8 | 0.53% (inactive) | -0.91% (inactive)
9 | O=C(c1cnn2c(C(F)F)cc(C3CC3)nc12)N1CCOCC1 | 104 | 102% (inactive) | 104% (inactive) | 107% (inactive) | 113% (inactive) | 19.2% (inactive) | 93.5 | 113 | -3.29% (inactive) | -10.2% (inactive)
10 | COCCn1c(C23CC4CC(CC(C4)C2)C3)n[nH]c1=S | 90 | 94.5% (inactive) | 90% (inactive) | 79.5% (inactive) | 77.2% (inactive) | 1.57% (inactive) | 75.6 | 77.2 | -2.34% (inactive) | 1.33% (inactive)
11 | COc1ccc(OCc2cccc(C(=O)O)c2)cc1 | 105 | 78.5% (inactive) | 105% (inactive) | 75.7% (inactive) | 88.1% (inactive) | 7.06% (inactive) | 81 | 88.1 | -4.47% (inactive) | 0.91% (inactive)
12 | Cn1cnnc1SCC(=O)Nc1sc2c(c1C#N)CCCCC2 | 86 | 102% (inactive) | 86% (inactive) | 73.5% (inactive) | 95.2% (inactive) | 11.4% (inactive) | 83.9 | 95.2 | 10.1% (inactive) | 27.9% (inactive)
13 | CSc1nc(C)cc(OCC(=O)N2CCOCC2)n1 | 130 | 112% (inactive) | 130% (inactive) | 99.2% (inactive) | 92.7% (inactive) | 2.54% (inactive) | 90.2 | 92.7 | -4.81% (inactive) | 5% (inactive)
14 | CCOc1ccc(C2/C(=C(/O)c3ccc(OC)cc3)C(=O)C(=O)N2c2cc(C)on2)cc1OC (stereo not given) | 85 | 144% (inactive) | 85% (inactive) | 82.3% (inactive) | 89.4% (inactive) | -10.3% (inactive) | 99.7 | 89.4 | 1.45% (inactive) | 10.7% (inactive)
15 | COCn1c(COc2ccccc2)nc2ccccc21 | 86.5 | 94% (inactive) | 86.5% (inactive) | 107% (inactive) | 82.6% (inactive) | -2.19% (inactive) | 84.8 | 82.6 | -9.32% (inactive) | -2.67% (inactive)
16 | Cn1c(SCC(=O)N2CCOCC2)nnc1-c1cccc(NC(=O)c2ccccc2F)c1 | 102 | 82.5% (inactive) | 102% (inactive) | 94% (inactive) | 91.5% (inactive) | 11.4% (inactive) | 80.1 | 91.5 | -0.92% (inactive) | 3.06% (inactive)

Row | Structure (SMILES) | viability [1] [%] | Her2 level [2] | viability [3] | viability [4] | viability [5] | differential viability (reversal) ([6]; H69AR cells + 2 uM doxorubicin) | viability [6, 9] [%] | viability [6, 10] [%] | inhibition [7] | inhibition [8]
17 | CCOC(=O)N1CCN(S(=O)(=O)c2ccc(OCC)c(C)c2)CC1 | 110 | 88.5% (inactive) | 110% (inactive) | 88.9% (inactive) | 103% (inactive) | 17.6% (inactive) | 85.5 | 103 | -1.95% (inactive) | -3.17% (inactive)
18 | NC(=O)C1CCN(CC(=O)N2c3ccccc3CCc3ccccc32)CC1 | 117 | 114% (inactive) | 117% (inactive) | 103% (inactive) | 93.9% (inactive) | 1.55% (inactive) | 92.3 | 93.9 | -5.53% (inactive) | 5.25% (inactive)
19 | CCCN1C2CCCC1CC(NC(=O)Nc1cccc(C(C)=O)c1)C2 (stereo not given) | 105 | 77% (inactive) | 105% (inactive) | 94.8% (inactive) | 94.3% (inactive) | -2.24% (inactive) | 96.5 | 94.3 | -1.95% (inactive) | -0.95% (inactive)
20 | COc1ccc(CN(Cc2nc3ccccc3c(=O)[nH]2)C(=O)NC2CCCCC2)cc1 | 95.5 | 71% (inactive) | 95.5% (inactive) | 91.4% (inactive) | 90.2% (inactive) | 0.78% (inactive) | 89.4 | 90.2 | -4.61% (inactive) | -0.5% (inactive)
21 | CCC(CO)Nc1ncnc2c1cnn2-c1ccc(Cl)cc1 (stereo not given) | 94.5 | 126% (inactive) | 94.5% (inactive) | 91.7% (inactive) | 93.7% (inactive) | 13.5% (inactive) | 80.2 | 93.7 | -5.73% (inactive) | -5% (inactive)
22 | O=C(NCC(c1cccnc1)N1CCN(c2ccc(F)cc2)CC1)c1ccc(F)cc1 (stereo not given) | 90 | 86.5% (inactive) | 90% (inactive) | 103% (inactive) | 92.7% (inactive) | 1.7% (inactive) | 91 | 92.7 | -3.11% (inactive) | 8.25% (inactive)
23 | Cc1ccc(N=C2NC(=O)CS2)c(C)c1 | 71 | 91% (inactive) | 71% (inactive) | 89.7% (inactive) | 102% (inactive) | 5.32% (inactive) | 96.7 | 102 | -5% (inactive) | 5.57% (inactive)
24 | COCCn1c(C)cc(C(=O)COC(=O)c2n[nH]c3ccccc23)c1C | 97.5 | 84% (inactive) | 97.5% (inactive) | 92.5% (inactive) | 81.3% (inactive) | -2.8% (inactive) | 84.1 | 81.3 | -8.24% (inactive) | 0.98% (inactive)
25 | CCNC(=O)N(C(=O)NCC)n1c(C)nnc1C | 100 | 90% (inactive) | 100% (inactive) | 105% (inactive) | 104% (inactive) | 18.7% (inactive) | 85.3 | 104 | -5.33% (inactive) | 1.48% (inactive)
26 | O=C(COC(=O)CCc1c[nH]c2ccccc12)NC1CCS(=O)(=O)C1 (stereo not given) | 87.5 | 96% (inactive) | 87.5% (inactive) | 90.8% (inactive) | 90.1% (inactive) | 1.06% (inactive) | 89.1 | 90.1 | 1.04% (inactive) | -4.76% (inactive)
27 | O=C(NCc1ccco1)C1CC(=O)N(c2ccc(F)cc2)C1 (stereo not given) | 96.5 | 97% (inactive) | 96.5% (inactive) | 108% (inactive) | 108% (inactive) | 16% (inactive) | 91.5 | 108 | -0.93% (inactive) | -1.61% (inactive)
28 | O=C(NCC1CCCO1)C1CCCN(S(=O)(=O)c2cccc3nsnc23)C1 (stereo not given) | 95.5 | 118% (inactive) | 95.5% (inactive) | 93.2% (inactive) | 98.5% (inactive) | 14.3% (inactive) | 84.2 | 98.5 | -2.27% (inactive) | -7.62% (inactive)
29 | O=C(Cn1nnc(-c2ccc(S(=O)(=O)N3CCCC3)cc2)n1)NCC1CCCO1 (stereo not given) | 86 | 99% (inactive) | 86% (inactive) | 89% (inactive) | 101% (inactive) | 2.39% (inactive) | 98.7 | 101 | -3.78% (inactive) | 2.95% (inactive)
30 | Cc1cc(NC(=O)c2cnn3cccnc23)no1 | 101 | 108% (inactive) | 101% (inactive) | 97% (inactive) | 97.8% (inactive) | 4.21% (inactive) | 93.5 | 97.8 | -0.92% (inactive) | -5.65% (inactive)
31 | CCCCCCNC(=O)Cc1c(O)c2ccccc2[nH]c1=O | 105 | 90.5% (inactive) | 105% (inactive) | 114% (inactive) | 94.9% (inactive) | 14.7% (inactive) | 80.2 | 94.9 | -5.27% (inactive) | 7.67% (inactive)
32 | Cc1ccccc1CN1CCNC1=O | 114 | 80% (inactive) | 114% (inactive) | 88.3% (inactive) | 90.8% (inactive) | 8.97% (inactive) | 81.9 | 90.8 | -3.16% (inactive) | 6.61% (inactive)
